Assays:
Genome polyprotein = Genome polyprotein (West Nile virus, UniProt P06935); assay: Inhibition of WNV NS2B-NS3 protease by fluorescence assay
Procedure, shortened: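 Recombinant WNV NS2B-NS3 proteinase (10 nM, active-site titrated against aprotinin) preincubated 60 min at 18 °C with increasing inhibitor concentrations in 10 mM Tris-HCl pH 8.0, 20% glycerol, 0.005% Brij 35. Pyr-RTKR-AMC substrate at 25 μM; initial velocities read continuously at ex 360/em 465 nm. Triplicates; IC50 derived.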

[1] = Aqueous stability assessed as half life at pH 8.0 buffer; assay type: physicochemical
Procedure, shortened: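 Compound held in pH 8 buffer; remaining amount followed over time by LC/MS to give half-life.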

Sequence of Genome polyprotein (P06935 1371-1501 limits assumed): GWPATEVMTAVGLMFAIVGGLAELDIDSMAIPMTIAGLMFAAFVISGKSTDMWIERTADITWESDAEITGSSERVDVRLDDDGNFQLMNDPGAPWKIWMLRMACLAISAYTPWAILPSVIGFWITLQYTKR
Sequence of Genome polyprotein (P06935 1502-2120 limits assumed): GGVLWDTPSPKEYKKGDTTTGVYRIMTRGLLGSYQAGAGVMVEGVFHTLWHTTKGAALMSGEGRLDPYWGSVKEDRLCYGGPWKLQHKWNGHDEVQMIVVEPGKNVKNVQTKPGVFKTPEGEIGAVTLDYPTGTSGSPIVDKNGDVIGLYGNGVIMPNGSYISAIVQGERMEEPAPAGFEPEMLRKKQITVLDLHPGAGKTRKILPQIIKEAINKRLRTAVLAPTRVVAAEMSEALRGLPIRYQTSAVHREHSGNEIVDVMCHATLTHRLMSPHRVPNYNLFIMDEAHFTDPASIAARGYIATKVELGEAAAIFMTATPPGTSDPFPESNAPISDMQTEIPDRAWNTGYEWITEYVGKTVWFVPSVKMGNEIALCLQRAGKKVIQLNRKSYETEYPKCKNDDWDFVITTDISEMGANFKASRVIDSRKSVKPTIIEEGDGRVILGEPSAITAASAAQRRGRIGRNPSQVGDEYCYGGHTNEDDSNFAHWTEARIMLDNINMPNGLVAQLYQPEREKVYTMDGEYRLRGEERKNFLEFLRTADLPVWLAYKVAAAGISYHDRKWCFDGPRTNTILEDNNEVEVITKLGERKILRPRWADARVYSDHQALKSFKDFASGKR

IC50 (Genome polyprotein)	t1/2 [1]	Compound
> 100 µM	–	COc1ccc(Cn2nc(C)cc2CC(O)c2c(F)cccc2F)cc1 (stereo not given)
4.28 µM	2.5 h	COc1ccc(S(=O)(=O)n2nc(OC(=O)c3c(F)ccc(C)c3F)cc2N)cc1
8.04 µM	–	Cc1cc(OC(=O)c2c(F)cccc2F)n(Cc2ccccc2)n1
23.9 µM	–	COc1ccc(Cn2nc(C)cc2CC(=O)c2c(F)cccc2F)cc1
9.26 µM	–	COc1ccc(Cn2nc(C)cc2OC(=O)c2c(F)ccc(C)c2F)cc1
9.43 µM	–	Cc1cc(OC(=O)c2c(F)ccc(C)c2F)n(Cc2ccccc2)n1
4.03 µM	15 h	COc1ccc(Cn2nc(C)cc2OC(=O)c2ccccc2)cc1
8.71 µM	1.5 h	COc1ccc(Cn2nc(C)cc2OC(=O)c2c(F)cccc2F)cc1
38.8 µM	–	COc1ccc(Cn2nc(C)cc2CC(=O)c2ccccc2F)cc1

More lines, now with the values behind:

Compound	IC50 (Genome polyprotein)	t1/2 [1]
COc1ccc(S(=O)(=O)n2nc(OC(=O)c3ccccc3OC)cc2N)cc1	> 100 µM	–
COc1ccc(S(=O)(=O)n2nc(OC(=O)c3sccc3C)cc2N)cc1	5 µM	–
Cc1cc(NC(=O)c2ccccc2)n(-c2ccccc2)n1	16 µM	> 96 h
COc1ccc(S(=O)(=O)n2nc(OC(=O)c3ccc(F)cc3F)cc2N)cc1	1.96 µM	7.5 h
COc1ccc(S(=O)(=O)n2nc(OC(=O)c3c(F)ccc(F)c3F)cc2N)cc1	0.97 µM	1.5 h
COc1ccc(S(=O)(=O)n2nc(OC(=O)c3c(F)cc(F)cc3F)cc2N)cc1	1.83 µM	4.25 h
COc1ccc(Cn2nc(C)cc2CC(O)c2ccccc2)cc1 (stereo not given)	> 100 µM	–
COc1ccc(S(=O)(=O)n2nc(OC(=O)c3c(F)c(F)c(C)c(F)c3F)cc2N)cc1	10.7 µM	–
COc1ccc(S(=O)(=O)n2nc(OC(=O)c3cc(F)c(F)cc3F)cc2N)cc1	26.2 µM	–
COc1ccc(S(=O)(=O)n2nc(OC(=O)c3c(Cl)cccc3Cl)cc2N)cc1	> 100 µM	5 h
COc1ccc(S(=O)(=O)n2nc(OC(=O)c3cccc(C(F)(F)F)c3F)cc2N)cc1	45.5 µM	–
COc1ccc(S(=O)(=O)n2nc(OC(=O)c3ccccc3[N+](=O)[O-])cc2N)cc1	> 100 µM	–
COc1ccc(S(=O)(=O)n2nc(C)cc2NC(=O)c2ccccc2)cc1	9.2 µM	1.25 h
COc1ccc(S(=O)(=O)n2nc(OC(=O)c3sccc3Cl)cc2N)cc1	1.22 µM	–
COc1ccc(S(=O)(=O)n2nc(OC(=O)c3ccccc3C)cc2N)cc1	3.55 µM	–
COc1ccc(S(=O)(=O)n2nc(OC(=O)c3cc(F)ccc3F)cc2N)cc1	4.9 µM	–
COc1ccc(S(=O)(=O)n2nc(OC(=O)c3ccc(F)c(F)c3F)cc2N)cc1	11.9 µM	–
COc1ccc(Cn2nc(C)cc2CC(=O)c2ccccc2)cc1	> 100 µM	–
COc1ccc(Cn2nc(C)cc2/C=C/c2c(F)cccc2F)cc1	13.8 µM	13 h
COc1ccc(S(=O)(=O)n2nc(OC(=O)c3c(F)cccc3F)cc2N)cc1	0.31 µM	1.5 h
